Laboratory results: ChEMBL document CHEMBL1126849, “Synthesis of A-ring fluorinated derivatives of (17 alpha,20E/Z)-[125I]iodovinylestradiols: effect on receptor binding and receptor-mediated target tissue uptake” (J Med Chem, 1993)

Experiments:
Details in all cases: in vivo
Rattus norvegicus [1] = experiment: Biodistribution in liver of Iimmature female rat after 1 hr administration of 3 micro Ci (111 kBq) in the presence of (+E2); format: ADME, organism-based
Procedure, shortened: (§1)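 Immature female Long Evans rats (21–24 days, 45–70 g), unanesthetized in retention cages, given 3 µCi (111 kBq) 125I-labeled steroid i.v. via lateral tail vein. Vehicle was ethanol diluted in saline containing 1% Tween-80, giving 9% ethanol final. The blocking group received 60 µg unlabeled estradiol co-injected. Rats were killed under ether by axillary bleeding, and tissues were KCl-washed and gamma-counted. Data are %ID/g, mean ± SE, n=3–5.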

Rattus norvegicus [2] = experiment: Biodistribution in uterus / blood of Immature Female rat after 1 hr administration of 3 micro Ci (111 kBq) in the absence of 60 microg estradiol; format: ADME, organism-based
Procedure, shortened: (§2)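 Same in vivo procedure: immature female Long Evans rats (21–24 days), three to five per group, 3 μCi (111 kBq) tracer i.v. via tail vein in 9% ethanol/saline/1% Tween-80, ± 60 μg estradiol co-injected at 1 h. Uterus %ID/g (gamma counting) divided by blood, or by nontarget organ (muscle, spleen, lungs), %ID/g to give ratios.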

Rattus norvegicus [3] = experiment: Biodistribution in uterus of Immature Female rat after 5 hour administration of 3 micro Ci (111 kBq) in the absence of 60 microg estradiol; format: ADME, organism-based
Procedure, shortened: (§3)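 Immature female Long Evans rats (21–24 days, 45–70 g), 3–5 per group, unanesthetized in retention cages, given 3 μCi (111 kBq) 125I-labeled steroid by lateral tail vein. Vehicle: ethanol diluted with saline containing 1% Tween-80, final ethanol 9%. +E2 group co-injected 60 μg unlabeled estradiol (1 h only). Killed under ether; tissues KCl-washed, weighed, gamma-counted. Output: %ID/g (mean, SE) and uterus to blood or nontarget (muscle, spleen, lungs) ratios.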

Rattus norvegicus [4] = experiment: Biodistribution in kidney of Immature Female rat after 5 hour administration of 3 micro Ci (111 kBq) in the absence of 60 microg estradiol; format: ADME, organism-based; procedure, shortened: as §1
Rattus norvegicus [5] = experiment: Biodistribution in kidney of Immature Female rat after 3 hour administration of 3 micro Ci (111 kBq) in the absence of 60 microg estradiol; format: ADME, organism-based; procedure, shortened: as §1
Rattus norvegicus [6] = experiment: Biodistribution in uterus / blood of Immature Female rat after 5 hour administration of 3 micro Ci (111 kBq) in the absence of 60 microg estradiol; format: ADME, organism-based; procedure, shortened: as §2
Rattus norvegicus [7] = experiment: Biodistribution in fat of Immature Female rat after 3 hour administration of 3 micro Ci (111 kBq) in the absence of 60 microg estradiol; format: ADME, organism-based, Adipose tissue; procedure, shortened: as §1
Rattus norvegicus [8] = experiment: Biodistribution in fat of Immature Female rat after 1 hr administration of 3 micro Ci (111 kBq) in the absence of 60 microg estradiol; format: ADME, organism-based, Adipose tissue; procedure, shortened: as §1
Rattus norvegicus [9] = experiment: Biodistribution in muscle of Immature Female rat after 5 hour administration of 3 micro Ci (111 kBq) in the absence of 60 microg estradiol; format: ADME, organism-based, Muscle tissue
Procedure, shortened: (§4)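 Immature female Long Evans rats (21–24 days, 45–70 g), three to five per group, given 125I-labeled steroid (3 μCi, 111 kBq) by lateral tail vein without anesthesia. Vehicle: ethanol diluted in saline with 1% Tween-80, final ethanol 9%, 0.22 μm filtered. +E2 groups received 60 μg unlabeled estradiol co-injected. Killed under ether at set times; tissues KCl-washed, blotted, weighed, gamma counted; %ID/g, mean with SE.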

Rattus norvegicus [10] = experiment: Biodistribution in liver of Immature Female rat after 12 hour administration of 3 micro Ci (111 kBq) in the absence of 60 microg estradiol; format: ADME, organism-based; procedure, shortened: as §1
Rattus norvegicus [11] = experiment: Biodistribution in muscle of Immature Female rat after 12 hour administration of 3 micro Ci (111 kBq) in the absence of 60 microg estradiol; format: ADME, organism-based, Muscle tissue; procedure, shortened: as §4
Rattus norvegicus [12] = experiment: Biodistribution in liver of Immature Female rat after 1 hr administration of 3 micro Ci (111 kBq) in the presence of (+E2); format: ADME, organism-based; procedure, shortened: as §1
Rattus norvegicus [13] = experiment: Biodistribution in muscle of Immature Female rat after 1 hr administration of 3 micro Ci (111 kBq) in the absence of 60 microg estradiol; format: ADME, organism-based, Muscle tissue; procedure, shortened: as §4
Rattus norvegicus [14] = experiment: Biodistribution in lungs of Immature Female rat after 1 hr administration of 3 micro Ci (111 kBq) in the presence of (+E2); format: ADME, organism-based, Lung; procedure, shortened: as §1
Rattus norvegicus [15] = experiment: Biodistribution in thyroid of Immature Female rat after 3 hour administration of 3 micro Ci (111 kBq) in the absence of 60 microg estradiol; format: ADME, organism-based, Thyroid gland; procedure, shortened: as §4
Rattus norvegicus [16] = experiment: Biodistribution in spleen of Immature Female rat after 12 hour administration of 3 micro Ci (111 kBq) in the absence of 60 microg estradiol; format: ADME, organism-based; procedure, shortened: as §4
Rattus norvegicus [17] = experiment: Biodistribution in lungs of Immature Female rat after 5 hour administration of 3 micro Ci (111 kBq) in the absence of 60 microg estradiol; format: ADME, organism-based, Lung; procedure, shortened: as §1
Rattus norvegicus [18] = experiment: Biodistribution in liver of Immature Female rat after 3 hour administration of 3 micro Ci (111 kBq) in the absence of 60 microg estradiol; format: ADME, organism-based; procedure, shortened: as §1
Rattus norvegicus [19] = experiment: Biodistribution in muscle of Immature Female rat after 3 hour administration of 3 micro Ci (111 kBq) in the absence of 60 microg estradiol; format: ADME, organism-based, Muscle tissue; procedure, shortened: as §4
Rattus norvegicus [20] = experiment: Biodistribution in thyroid of Immature Female rat after 1 hr administration of 3 micro Ci (111 kBq) in the presence of (+E2); format: ADME, organism-based, Thyroid gland; procedure, shortened: as §4
Rattus norvegicus [21] = experiment: Biodistribution in spleen of Immature Female rat after 3 hour administration of 3 micro Ci (111 kBq) in the absence of 60 microg estradiol; format: ADME, organism-based; procedure, shortened: as §4
Rattus norvegicus [22] = experiment: Biodistribution in uterus / spleen, muscle, lungs of Immature Female rat after 1 hr administration of 3 micro Ci (111 kBq) in the absence of 60 microg estradiol; format: ADME, organism-based; procedure, shortened: as §2
Rattus norvegicus [23] = experiment: Biodistribution in uterus / spleen, muscle, lungs of Immature Female rat after 12 hour administration of 3 micro Ci (111 kBq) in the absence of 60 microg estradiol; format: ADME, organism-based; procedure, shortened: as §2
Rattus norvegicus [24] = experiment: Biodistribution in uterus / spleen, muscle, lungs of Immature Female rat after 3 hour administration of 3 micro Ci (111 kBq) in the absence of 60 microg estradiol; format: ADME, organism-based; procedure, shortened: as §2
Rattus norvegicus [25] = experiment: Biodistribution in spleen of Immature Female rat after 5 hour administration of 3 micro Ci (111 kBq) in the absence of 60 microg estradiol; format: ADME, organism-based; procedure, shortened: as §4
Rattus norvegicus [26] = experiment: Biodistribution in uterus/spleen, muscle, lungs of immature female rat after 3 hour administration of 3 micro Ci (111 kBq) in the absence of 60 microg estradiol; format: ADME, organism-based; procedure, shortened: as §3
Rattus norvegicus [27] = experiment: Biodistribution in uterus/blood of immature female rat after 12 hour administration of 3 micro Ci (111 kBq) in the absence of 60 microg estradiol; format: ADME, organism-based; procedure, shortened: as §3
Rattus norvegicus [28] = experiment: Biodistribution in uterus/spleen, muscle, lungs of immature female rat after 5 hour administration of 3 micro Ci (111 kBq) in the absence of 60 microg estradiol; format: ADME, organism-based; procedure, shortened: as §3
Rattus norvegicus [29] = experiment: Biodistribution in uterus/spleen, muscle, lungs of immature female rat after 1 hr administration of 3 micro Ci (111 kBq) in the absence of 60 microg estradiol; format: ADME, organism-based; procedure, shortened: as §3
Rattus norvegicus [30] = experiment: Biodistribution in uterus/spleen, muscle, lungs of immature female rat after 12 hour administration of 3 micro Ci (111 kBq) in the absence of 60 microg estradiol; format: ADME, organism-based; procedure, shortened: as §3
Rattus norvegicus [31] = experiment: Biodistribution in uterus/spleen, muscle, lungs of immature female rat after 1 hr administration of 3 micro Ci (111 kBq) in the presence of (+E2); format: ADME, organism-based; procedure, shortened: as §3

Row | uterus/blood ratio (Rattus norvegicus [2]) | ID/g (Rattus norvegicus [3]) | ID/g (Rattus norvegicus [4]) | ID/g (Rattus norvegicus [5]) | ID/g (Rattus norvegicus [6]) | ID/g (Rattus norvegicus [7]) | ID/g (Rattus norvegicus [8]) | ID/g (Rattus norvegicus [9]) | ID/g (Rattus norvegicus [10]) | ID/g (Rattus norvegicus [11]) | ID/g (Rattus norvegicus [12]) | ID/g (Rattus norvegicus [13]) | ID/g (Rattus norvegicus [14]) | ID/g (Rattus norvegicus [15]) | ID/g (Rattus norvegicus [16]) | ID/g (Rattus norvegicus [17]) | ID/g (Rattus norvegicus [18]) | ID/g (Rattus norvegicus [19]) | ID/g (Rattus norvegicus [20]) | ID/g (Rattus norvegicus [21]) | SMILES | other results
1 | – | – | – | – | – | – | – | – | – | – | – | – | – | – | – | – | – | – | – | – | CO[C@H]1C[C@@]2(C)[C@@H](CC[C@@]2(O)/C=C/I)[C@@H]2CCc3cc(O)c(F)cc3[C@H]21 | ID/g (Rattus norvegicus [1]): 4.4%
2 | 30.4 | 12.04% | 0.94% | 1.3% | 68.66% | 2.04% | 2.68% | 0.45% | 2.28% | 0.25% | 3.24% | 0.98% | 1.95% | 126% | 0.22% | 0.52% | 2.65% | 0.56% | 71% | 0.48% | CO[C@H]1C[C@@]2(C)[C@@H](CC[C@@]2(O)/C=C/I)[C@@H]2CCc3c(ccc(O)c3F)[C@H]21 | ID/g (Rattus norvegicus [22]): 9.17%; ID/g (Rattus norvegicus [23]): 50.9%; ID/g (Rattus norvegicus [24]): 16.64%; ID/g (Rattus norvegicus [25]): 0.39%
3 | – | – | – | – | – | – | – | – | – | – | – | – | – | – | – | – | – | – | – | – | C[C@]12CC[C@@H]3c4cc(F)c(O)cc4CC[C@H]3[C@@H]1CC[C@@]2(O)/C=C/I | ID/g (Rattus norvegicus [26]): 1.49%; ID/g (Rattus norvegicus [27]): 0.92%; ID/g (Rattus norvegicus [28]): 1.14%; ID/g (Rattus norvegicus [29]): 1.42%; ID/g (Rattus norvegicus [30]): 1.25%; ID/g (Rattus norvegicus [31]): 0.81%
4 | 15.7 | 8.81% | 0.71% | 1.02% | 27.8% | 1.15% | 1.71% | 0.29% | 0.65% | 0.1% | 10.39% | 0.58% | 1.52% | 882% | 0.22% | 0.35% | 1.51% | 0.38% | 170% | 0.39% | CO[C@H]1C[C@@]2(C)[C@@H](CC[C@@]2(O)/C=C\I)[C@@H]2CCc3cc(O)c(F)cc3[C@H]21 | ID/g (Rattus norvegicus [22]): 13.04%; ID/g (Rattus norvegicus [23]): 33.82%; ID/g (Rattus norvegicus [24]): 21.65%; ID/g (Rattus norvegicus [25]): 0.38%
